Biological target: Replicase polyprotein 1a (Severe acute respiratory syndrome-related coronavirus, UniProt P0C6U8)
Experiment: Inhibition of SARS coronavirus 3CL-protease by fluorescence assay
Procedure, shortened: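 Protease inhibition was measured by a fluorometric assay. Substrate concentration was held constant while inhibitor concentration was varied, and the kinetic parameters gave Ki values.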

| SMILES | Ki |
| --- | --- |
| CC(C)C[C@H](NC(=O)c1nc2ccccc2s1)C(=O)N[C@@H](C[C@@H]1CCNC1=O)C(=O)c1nc2ccccc2s1 | 800 nM |
| CCc1c(C(=O)N[C@@H](CC(C)C)C(=O)N[C@@H](C[C@@H]2CCNC2=O)C(=O)c2nc3ccccc3s2)[nH]c2ccc(OC)cc12 | 7500 nM |
| CC(C)C[C@H](NC(=O)c1c[nH]c2ccccc12)C(=O)N[C@@H](C[C@@H]1CCNC1=O)C(=O)c1nc2ccccc2s1 | 680 nM |
| CC(C)C[C@H](NC(=O)c1cc2c(OC(C)C)cccc2[nH]1)C(=O)N[C@@H](C[C@@H]1CCNC1=O)C(=O)c1nc2ccccc2s1 | 48 nM |
| CC(C)C[C@H](NC(=O)c1cc2ccccc2o1)C(=O)N[C@@H](C[C@@H]1CCNC1=O)C(=O)c1nc2ccccc2s1 | 14000 nM |
| CC(C)C[C@H](NC(=O)C1Cc2ccccc2N1)C(=O)N[C@@H](C[C@@H]1CCNC1=O)C(=O)c1nc2ccccc2s1 (stereo partly specified) | 120 nM |
| CC(C)C[C@H](NC(=O)C1CCC(=O)N1)C(=O)N[C@@H](C[C@@H]1CCNC1=O)C(=O)c1nc2ccccc2s1 (mixture of isomers) | 2700 nM |
| CC(C)C[C@H](NC(=O)c1ccc[nH]1)C(=O)N[C@@H](C[C@@H]1CCNC1=O)C(=O)c1nc2ccccc2s1 | 1700 nM |
| COc1ccc2[nH]c(C(=O)N[C@@H](CC(C)C)C(=O)N[C@@H](C[C@@H]3CCNC3=O)C(=O)c3nc4ccccc4s3)c(C)c2c1 | 6700 nM |
| CC(C)C[C@H](NC(=O)c1cc2cc(O)ccc2[nH]1)C(=O)N[C@@H](C[C@@H]1CCNC1=O)C(=O)c1nc2ccccc2s1 | 160 nM |
| COc1ccc2cc(C(=O)N[C@@H](CC(C)C)C(=O)N[C@@H](C[C@@H]3CCNC3=O)C(=O)c3nc4ccccc4s3)[nH]c2c1 | 330 nM |

Source: ChEMBL document CHEMBL2434960 (Eur J Med Chem, 2013)
